Source: PubChem (several laboratories)
Shown are actives, neighbours in structure and some others; about 1.4% of the full set was active somewhere.
CAL PDZ FP-1 – untagged CAL PDZ binding inhibitors, primary screen, biochemical, fluorescence polarization, HTS; Golgi-associated PDZ and coiled-coil motif-containing protein (Homo sapiens), Q9HD26; purified CAL PDZ, TMR-peptide fluorescence polarization, 1 h; inhibition, % at 24.9 µM; hit rate 0.92% among 300,000; AID 602252, 2012;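 active = mean inhibition of at least 30% with at least half of replicates also reaching 30%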
Tb MetRS inh – T. brucei MetRS inhibitors, primary screen, biochemical, luminescence. inhibition, % at 11.9 µM. purified T. brucei MetRS, ATP depletion, Kinase-Glo luminescence. methionyl-tRNA synthetase (Trypanosoma brucei brucei). hit rate 0.4% among 360,000;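 active = inhibition above a per-plate cutoff of the control wells' mean inhibition plus 3 SD, cut at about 5.5% in these data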
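Material: T. brucei methionyl-tRNA synthetase, purified; reagent: substrates ATP, L-methionine and bulk Escherichia coli tRNA; dosing: 11.9 µM single point; timing: 15 min plus 2 h at 25 °C; detection: luminescence of leftover ATP; evaluation: % inhibition; control set: DMSO-only wells as low control; replicates: singlicate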
PvdQ acylase – P. aeruginosa PvdQ acylase inhibitors, primary screen, biochemical, fluorescence, plate reader and imaging, single point. PvdQ acylase [Pseudomonas aeruginosa LESB58]. purified PvdQ acylase. inhibition, % at 10 µM. hit rate 0.063% among 340,000. AID 488965, 2010; in the data active = inhibition above about 30%, passing the limit was not always enough
CAL PDZ FP-2 – CAL PDZ peptide-binding inhibitors, primary screen, biochemical, fluorescence polarization, Cer-tagged CAL PDZ, HTS | purified CAL PDZ, TMR-peptide fluorescence polarization, 1 h | AID 504414, 2011 | hit rate 0.02% among 330,000 | inhibition, % at 20 µM | Golgi-associated PDZ and coiled-coil motif-containing protein (Homo sapiens), Q9HD26;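 active = highest replicate inhibition of at least 40%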
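System: tagged CAL PDZ domain. Schedule: 1 h room-temperature incubation prior to read. Signal: fluorescence polarization (mP). Measure: percent inhibition from loss of millipolarization.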
CDK5 inh – inhibitors of human CDK5/p35 kinase, primary screen, biochemical, single concentration | Cyclin-dependent kinase 5 (Homo sapiens) + Cyclin-dependent kinase 5 activator 1 (Homo … | Recombinant CDK5/p35, ADP-Glo luminescence, 60 min | inhibition, % at 10 µM | hit rate 0.01% among 330,000 | AID 488839, 2010;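 active = highest replicate inhibition of at least 50% and at least 75% of replicates reaching 50%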
Target sequence (Q00535 whole entry, looked up): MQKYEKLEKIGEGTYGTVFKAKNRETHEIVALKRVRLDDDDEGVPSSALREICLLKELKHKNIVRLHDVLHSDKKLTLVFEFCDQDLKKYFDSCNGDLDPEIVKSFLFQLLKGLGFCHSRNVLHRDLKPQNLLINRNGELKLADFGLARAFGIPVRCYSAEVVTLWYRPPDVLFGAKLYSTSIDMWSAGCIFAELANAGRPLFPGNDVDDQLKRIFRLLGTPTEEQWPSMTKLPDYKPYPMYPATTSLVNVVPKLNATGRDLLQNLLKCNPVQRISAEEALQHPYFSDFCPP
Target sequence (Q15078 whole entry, looked up): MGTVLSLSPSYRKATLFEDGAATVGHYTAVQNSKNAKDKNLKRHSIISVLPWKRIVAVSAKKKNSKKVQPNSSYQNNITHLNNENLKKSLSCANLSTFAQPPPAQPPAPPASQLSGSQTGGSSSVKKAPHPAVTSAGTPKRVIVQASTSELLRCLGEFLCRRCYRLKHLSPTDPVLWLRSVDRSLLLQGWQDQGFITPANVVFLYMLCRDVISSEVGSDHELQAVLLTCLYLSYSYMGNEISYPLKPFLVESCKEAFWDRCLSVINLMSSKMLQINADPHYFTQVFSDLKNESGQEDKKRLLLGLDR
DYRK1A inh – rat Dyrk1A kinase inhibitors, primary screen, biochemical, single point, plate reader | inhibition, % at 12.5 µM | hit rate 0.43% among 310,000 | ADP-Glo luminescence, NFATc1 peptide; in the data active = inhibition above about 50%
A number is an active result.

What do the screens show for `CC(C)NC(=O)C1(C)CCN1Cc1ccc(Cl)cc1` (stereo unspecified)?
Tb MetRS inh: inactive

Results for COc1ccc(-n2nnnc2/C=C/Nc2cc(C(F)(F)F)ccc2OC)cc1 ?
CAL PDZ FP-1: 105; Tb MetRS inh: inactive; PvdQ acylase: inactive; CAL PDZ FP-2: inactive; CDK5 inh: inactive; DYRK1A inh: inactive

Results for CN1CCC(C2(O)c3ccccc3CCc3ccccc32)CC1 ?
CAL PDZ FP-1: inactive; Tb MetRS inh: inactive; PvdQ acylase: inactive; CAL PDZ FP-2: inactive; CDK5 inh: inactive; DYRK1A inh: inactive

How did COc1c(O)cc2oc(-c3ccc(O)cc3)cc(=O)c2c1O do in these assays?
CAL PDZ FP-1: inactive; Tb MetRS inh: inactive; PvdQ acylase: inactive; CAL PDZ FP-2: inactive; CDK5 inh: inactive; DYRK1A inh: inactive

Results for O=C(COC(=O)CCSc1ccccc1)Nc1ccc(F)cc1Cl ?
CAL PDZ FP-1: inactive; Tb MetRS inh: inactive; PvdQ acylase: inactive; CAL PDZ FP-2: inactive; CDK5 inh: inactive; DYRK1A inh: inactive

Results for Cc1ccc(S(=O)(=O)N[C@H](C(=O)OCC(=O)NC(=O)C2CCCCC2)C(C)C)cc1 ?
CAL PDZ FP-1: 154; Tb MetRS inh: inactive; PvdQ acylase: inactive; CAL PDZ FP-2: inactive; CDK5 inh: inactive; DYRK1A inh: inactive

What do the screens show for `CCN(CC)CCCNC(=O)c1cn(CC(C)C)c(=O)c2c1c1ccccc1n2C`?
CAL PDZ FP-1: 50; Tb MetRS inh: inactive; PvdQ acylase: inactive; CAL PDZ FP-2: inactive; CDK5 inh: inactive; DYRK1A inh: inactive

Results for CCn1ncc(CN2CCCC(C(=O)c3cccc(OC(C)C)c3)C2)c1C (stereo unspecified) ?
CAL PDZ FP-1: inactive; Tb MetRS inh: inactive; PvdQ acylase: inactive; CAL PDZ FP-2: inactive; CDK5 inh: inactive; DYRK1A inh: inactive

What do the screens show for `CC1CN(CCOc2ccc(F)cc2)CC(C)O1` (stereo unspecified)?
CAL PDZ FP-1: 42; Tb MetRS inh: inactive; PvdQ acylase: inactive; CAL PDZ FP-2: inactive; CDK5 inh: inactive; DYRK1A inh: inactive

How did Cc1cc(NS(=O)(=O)c2c(C(=O)N3CCOCC3)c(C)n(C)c2C)ccc1Br do in these assays?
CAL PDZ FP-1: 78; Tb MetRS inh: inactive; PvdQ acylase: inactive; CAL PDZ FP-2: inactive; CDK5 inh: inactive; DYRK1A inh: inactive

What do the screens show for `CCOc1cc(N2CCOCC2)c(OCC)cc1NC(=O)COC(=O)c1cc(C)cc(C)c1`?
CAL PDZ FP-1: inactive; Tb MetRS inh: inactive; PvdQ acylase: inactive; CAL PDZ FP-2: inactive; CDK5 inh: inactive; DYRK1A inh: inactive

How did O=C(C1=C[C@H](c2ccc3c(c2)OCO3)C[C@H](OCCCCO)O1)N1CCN(Cc2ccc3c(c2)OCO3)CC1 do in these assays?
CAL PDZ FP-1: inactive; Tb MetRS inh: inactive; PvdQ acylase: inactive; CAL PDZ FP-2: inactive; CDK5 inh: inactive; DYRK1A inh: inactive

Results for Cc1ccc([C@@]2(OC(=O)c3ccccc3)C(=O)N(C(=O)OC(C)(C)C)c3ccccc32)cc1 ?
Tb MetRS inh: inactive

What do the screens show for `COc1ccc(NS(=O)(=O)c2cc(NC(=O)c3cnccn3)ccc2N2CCCC2)cc1`?
CAL PDZ FP-1: inactive; Tb MetRS inh: inactive; PvdQ acylase: inactive; CAL PDZ FP-2: inactive; CDK5 inh: inactive; DYRK1A inh: inactive

What do the screens show for `C[C@@]12C(=O)N(CC3CCCO3)CC(=O)N1[C@@H]1c3ccccc3OC[C@@H]1[C@@H]2c1ccccc1` (stereo partly specified)?
CAL PDZ FP-1: inactive; Tb MetRS inh: inactive; PvdQ acylase: inactive; CAL PDZ FP-2: inactive; CDK5 inh: inactive; DYRK1A inh: inactive

What do the screens show for `CC1Cc2ccccc2N1C(=O)COC(=O)c1cccc(Br)c1` (stereo unspecified)?
CAL PDZ FP-1: 182; Tb MetRS inh: inactive; PvdQ acylase: inactive; CAL PDZ FP-2: inactive; CDK5 inh: inactive

What do the screens show for `COc1ccc(C2(c3ccc(OC)cc3)NC(=O)N(CC(=O)Nc3ccc(OC)c(OC)c3)C2=O)cc1`?
CAL PDZ FP-1: 51.2; Tb MetRS inh: inactive; PvdQ acylase: inactive; CAL PDZ FP-2: inactive; CDK5 inh: inactive; DYRK1A inh: inactive

How did CCOC(=O)N1CCN(C(=O)CCCn2c(=O)[nH]c3ccccc3c2=O)CC1 do in these assays?
CAL PDZ FP-1: inactive; Tb MetRS inh: inactive; PvdQ acylase: inactive; CDK5 inh: inactive; DYRK1A inh: inactive

Results for COc1ccc(-n2nnnc2/C=C\Nc2ccccc2C(=O)c2ccccc2)cc1 ?
CAL PDZ FP-1: inactive; Tb MetRS inh: inactive; PvdQ acylase: inactive; CAL PDZ FP-2: inactive; CDK5 inh: inactive; DYRK1A inh: inactive

How did Cc1cc(C)c(N2C(=NC(=O)CCCC(=O)O)SC3CS(=O)(=O)CC32)c(C)c1 (stereo unspecified) do in these assays?
CAL PDZ FP-1: 41; Tb MetRS inh: inactive; PvdQ acylase: inactive; CAL PDZ FP-2: inactive; CDK5 inh: inactive; DYRK1A inh: inactive

How did CC(C)NC(=O)C1(C)CN(S(C)(=O)=O)CC(=O)N1CCCN1CCOCC1 (stereo unspecified) do in these assays?
Tb MetRS inh: inactive

What do the screens show for `CC(C)[C@@H]1Cc2[nH]c(=O)[nH]c(=O)c2[C@H](C)O1`?
Tb MetRS inh: inactive

What do the screens show for `CC(=O)N1c2ccc(S(=O)(=O)N3CCCC3)cc2CC1C(=O)NCc1ccccc1F` (stereo unspecified)?
CAL PDZ FP-1: inactive; Tb MetRS inh: inactive; PvdQ acylase: inactive; CAL PDZ FP-2: inactive; CDK5 inh: inactive; DYRK1A inh: inactive

Results for O=C(Nc1ccccc1C(=O)N1CCN(c2ccccc2)CC1)c1ccco1 ?
CAL PDZ FP-1: 46.5; Tb MetRS inh: inactive; PvdQ acylase: inactive; CAL PDZ FP-2: inactive; CDK5 inh: inactive; DYRK1A inh: inactive

Results for CN(C)Cc1cc(C(C)(C)C)cc(N2CCOCC2)c1O ?
CAL PDZ FP-1: 89; Tb MetRS inh: inactive; PvdQ acylase: inactive; CAL PDZ FP-2: inactive; CDK5 inh: inactive; DYRK1A inh: inactive

How did O=C(N/N=C\c1cccc(Cl)c1)c1ccc(Cn2cc(Br)c([N+](=O)[O-])n2)o1 do in these assays?
CAL PDZ FP-1: 86; Tb MetRS inh: inactive; PvdQ acylase: inactive; CAL PDZ FP-2: inactive; CDK5 inh: inactive; DYRK1A inh: inactive

Results for CC(=O)Oc1ccc2oc(/C=C/N(C)C)c([N+](=O)[O-])c2c1 ?
CAL PDZ FP-1: inactive; Tb MetRS inh: inactive; PvdQ acylase: inactive; CAL PDZ FP-2: inactive; CDK5 inh: inactive; DYRK1A inh: inactive

Results for N#Cc1c(N)c(C#N)c(-c2ccc(O)cc2)c2c1CCCC2 ?
CAL PDZ FP-1: 75; Tb MetRS inh: inactive; PvdQ acylase: inactive; CAL PDZ FP-2: inactive; CDK5 inh: inactive; DYRK1A inh: inactive

What do the screens show for `COc1ccc(-c2ncc(CN3CCN(CCC(C)C)C(CCO)C3)cn2)cc1` (stereo unspecified)?
CAL PDZ FP-1: 93; Tb MetRS inh: inactive; PvdQ acylase: inactive; CAL PDZ FP-2: inactive; CDK5 inh: inactive; DYRK1A inh: inactive

How did CCCNC(=O)C1(C)CCN(C(=O)c2cccnc2Oc2ccccc2)C1 (stereo unspecified) do in these assays?
Tb MetRS inh: inactive
